System: MS2 coat protein
Experiment: apparent Kd, MS2 coat protein; higher = weaker binding; RNA-MaP array; FMN 200 µM where present
In short: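 In 100 mM Tris-HCl pH 7.5, 80 mM KCl, 4 mM MgCl2, BSA, DTT, yeast tRNA and Tween-20, SNAP-549-labelled MS2 coat protein was titrated from 0.7 or 1.5 nM, doubling to 3 µM, over designs transcribed by stalled E. coli RNA polymerase on Illumina sequencing-chip clusters. This was done first without ligand, then with ligand held constant. After green signal was normalised to red-channel RNA signal and control-cluster median Fmax, the apparent Kd was taken as the median of filtered per-cluster binding-curve fits.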

[1] = designed as: OFF switch for flavin mononucleotide, no ligand
[2] = ligand present: flavin mononucleotide, designed as: OFF switch for flavin mononucleotide
[3] = designed as: ON switch for flavin mononucleotide, no ligand
[4] = ligand present: flavin mononucleotide, designed as: ON switch for flavin mononucleotide

Sequence	apparent Kd [1] [nM]	apparent Kd [2] [nM]	apparent Kd [3] [nM]	apparent Kd [4] [nM]
CCCUCACAUGAGGAUCACCCAUGUUAGGAUAUCCACCGUUGAUGGUGCCGAAUCGGUAGGAGAAGGAACAUACA	23.2	54.6		
CAGGUAGACUGAGGAUAUACAUCUCUGGGCAAACCAGAGUAAAAUUCGACAUGAGGAUCACCCAUGUAGAAGGCAGUCUGCCUG	17	24.1		
CUUUUGUUAGGAUAUUAGUAGUAAAUAAAUAAAAUUACUACUGAGAAGGCACAUGAGGAUCACCCAUGUUCCUC	26	31.4		
GGAUUAAUAGCCCACAUGAGGAUCACCCAUGUAGUAUUUUACAAGGAUAUGGUGGGACUUCGUGGCCAGAAGGUGUAAAGGAUC			451	397
UGCGGCGCGGGCCACCGCAGGGCCAGAAGGACAUGAGGAUCACCCAUGUGGCAGGACAGGGCGGUGUAGGAUAUGGCAGGCUGG	16.7	20.8		
AUAUGAUAGAUAGGAUAUACAUUGGAUUUAUAAGUAGAAGGAUCAAGUGGGAAUUAUACAUGAGGAUCACCCAUGUUUUUGGAU			63.9	43.9
ACUGUCCGAGAGAAGGGAACAUGAGGAUCACCCAUGUUACCUCACCUGGUGACGGAACUCCAAGUUCAGGAUAUCUCGGGCGGC	5.14	7.59		
GCGUUUUAUGCAGGAUAUUGUAAUUUAUUACUACAAGAAGGGCAAUACAUGAGGAUCACCCAUGUCAGCAUGGUAUUAAAGUUC	37.6	42.8		
UAAAAGACUAGCAACUAACUCCACAUGAGGAUCACCCAUGUCUAGGAUAUGAGCAGCAAAGCUGCUUAGAAGGAGACGCUAGUC	6.48	6.1		
GGUGAAGCAGGAUAUGUGCCAAUAUACAUGAGGAUCACCCAUGUCAUGUAGGAACUGCGUAUAGAAGGGCUUCACC	37.6	63.5		
GGUCUUCAAGUCAGGAUAUCGUCUGGUCGGUCUGGCGAGAAGGGACAUGAGGAUCACCCAUGUCGUCUCAUCAG	25.5	40.2		
UUUUUACUUGCAGGAUAUGGAGACAUGAGGAUCACCCAUGUAUGAGGAGCUAAAUUAUGCUGUGGCCAGAAGGGUAUUGUUCUU			66.6	58.8
GCCUUAUCUGUCAGGAUAUACAUUUUUUUUUUUUUGUAGAAGGGACAUGAGGAUCACCCAUGUACAUUACAUUG	42.4	42.9		
GGUGGCGCCUAGAAGGCCGGCCAAGAAGGAGCCGGAGGAUAUAGGCCUACAUGAGGAUCACCCAUGUGGCUUAGUCAUAUGGUU	22.4	120		
CGUAUGUCAGGAUAUGCGUAUGCCGCUCGGGACGAGCGGCAGCAGAAGGGACAUGAGGAUCACCCAUGUUCGGG	75	72.7		
CUACAUGAGGAUCACCCAUGUGCACACCGGAUCGGCGUGCGCAGAAGGGCCAUGGAGAAAGCCAGGCAGGAUAUGCAAAGGGCU			396	189
UAUGGUUAAGUCAGGAUAUACUAAUAGAAAUCUGUGUAGAAGGGACAUGAGGAUCACCCAUGUAUGGUAGUGUU	68.7	75.1		
GGUACCAUCACAGGAUAUCGUAUCCUUUGGGUACGAGAAGGGUGAUAACAUGAGGAUCACCCAUGUGGUACCGGGCGUGAGCCC			1340	323
CCUGUGUGAGGAUAUGGUGUUGGAAAAAAGGAAUAGCUCCUCCAGAAGGCACAUGAGGAUCACCCAUGUCGUGG	21.4	53.2		
GCAGCGCAUGUAGGAUAUCGGUCAGUUUCUGAUCGAGAAGGACAUGAGGAUCACCCAUGUAAAUUACCGACUUUGUCGGGCUGC	10.2	39.2		
GUCGUGUGAGGAUAUGGAUAGAAGAAGUGAAAGUAAGCGACCUAGAAGGCACAUGAGGAUCACCCAUGUAUGUG	45.3	75.6		
GUGUUGUCAGGAUAUCUUACAUAACUAUCGUUGUUACCAUUGGAGAAGGGACAUGAGGAUCACCCAUGUUAUCC	22.3	23.7		
AAUAAACUCACAGGAUAUAGCAUAGUCGGCGUGAACUUAAUGGCGACUAUGCUAGAAGGGUGACCACAUGAGGAUCACCCAUGU			710	149
GAUUCACAUGAGGAUCACCCAUGUCGUUAUAUGGGAGGAUAUACGUGGACCGUAGUCCGCGUAGAAGGCCUAAUUG			378	81.2

Sequence	apparent Kd [1] [nM]	apparent Kd [2] [nM]	apparent Kd [3] [nM]	apparent Kd [4] [nM]
UAAUCUCAGAUAGGAUAUAUAGGAUAAUUUAAGACCGAACAUGAGGAUCACCCAUGUGAUUAUUCGUAGAAGGAUCAAUGACCC			78.3	76.2
UUGGCACAUGAGGAUCACCCAUGUUAGGAUAUUGUGGUAGAAACAGCUGGGAAACGCACGAGAAGGGACACACG	37.1	55.5		
GGCGAACAGGCUAACAUGAGGAUCACCCAUGUGGACUCAUGGUAGGAUAUCGGGAAGGAGGAAACCGAGAAGGGCCGGUGAGCA			202	43.6
AAUAACAGAGGAUAUACUAUUUUAUGUGUUUGUUGUUUUGAACAUGAGGAUCACCCAUGUAGAAGGCUGAAUGA	28.8	30.7		
UGAGCAUCAGGAUAUACGUGACGACCGUGAGGUCGAAGGUUACAUGAGGAUCACCCAUGUAGAAGGGAUGUUCU	26.5	57.9		
GCAGCUCCUGACAUGAGGAUCACCCAUGUUUAAUUAUUAAAUCAGGAUAUCCUUUCGAAACGAAAGGAGAAGGGAUAAGCUGCU			4.81	4.94
ACAUGAGGAUCACCCAUGUGAGGAUCACCCAUGUUAUAUUUCAGAAGGCUCGUGUGUUUGAUGAGAGAGGAUAUGGAAUAUAGG	101	71.1		
GCCAUCUCAUGAGGAUAUGCUCCUGUUUCGGGAGCAGAAGGCAUGUCAUAAGACAUGAGGAUCACCCAUGUAGUUAAGAUGGCA			256	11.3
GUGACUUAUAGAGGAUAUUGACAUGAGGAUCACCCAUGUAUUUGGUAGUGUUCAAUGAAUUCUUGCGAGAAGGCUAUAAGACAC	221	261		
GGUCCACGAGGAUAUCGAUUUUAGUACAUGAGGAUCACCCAUGUUGUCCAGGUUUCGAUUCGAGAAGGCGUGGGCC	22.2	24.6		
CUCACGUUAGUAGGAUAUCCGACAUGAGGAUCACCCAUGUCACUACGCCUCAAGGGAAGGCGUAAGGAGAAGGGCUGAUAAAUA			254	156
GGAUGACAAAGUCAUCCAAUACGAACAUGAGGAUCACCCAUGUAGGAUAUCGUACUCAAAGAGUACGAGAAGGACAUGUGCCUU	37.6	236		
CGUACUGAAGUGAGGAUAUUGUCUCGGAUACGAAACAAGAAGGCACAUGAGGAUCACCCAUGUAAACAGUACGA	17.5	14.2		
AGAAAUUCAGGAUAUACAUGAGGAUCACCCAUGUUUGGCAGAGGCGCCGAGAUCCCACGUAGAAGGGAAAAGAC	37.1	79.9		
CUUUUGUGAGGAUAUCAGUAGUAAAAUAAUAAUAUUACUACUGAGAAGGCACAUGAGGAUCACCCAUGUUCCUC	40.5	267		
GACUGACAUGAGGAUCACCCAUGUAUUCGAGCAUGAGGAUAUAUGACUCGUCAUCGGCGGAUAGAAGGCAUGGUUG			162	212
CUCCUACAUGAGGAUCACCCAUGUCAGGAUAUCUCAGUAGCACCUAAAGGUGCUACCCAGAGAAGGGACGUGCA	11.6	15.5		
GGUUCGAAAGUGAGGAUAUGCUGGUCCUUGGAUCAGCAGAAGGCACAUGAGGAUCACCCAUGUCCAAGCGGACC	59	398		
UUAGAAUUGCAAGGAUAUCUAAUGUAGAUAGUAAGAGAAGGUGCUUGAUAGUUACAUGAGGAUCACCCAUGUAUUUGGGUUUAU			395	375
AAAGCAACAUGAGGAUCACCCAUGUAGGAUAUCGCUAUUGUAAUCAUGAAACAUGAUUACAAUAGCGAGAAGGACAUAUGCUCC	6.61	11.2		
UUUAUACAUGAGGAUCACCCAUGUGAGGAUAUGCUUUAUUAUUAUUAUUAUUAUUAUUGCAGAAGGUACGUUAU	35.7	36.1		
CUGCCUUAUGUAGGAUAUGCAUAGCAUUGCUAUGCAGAAGGACAUGAGGAUCACCCAUGUAUGUUAUCAAUACAUAUCUGGCAG	17.5	54.5		
AUCAUGUAAGGAUAUCUUAUAUGGAUCGAAAGAUCAAGUUAAGAGAAGGUACAUGAGGAUCACCCAUGUAUAAC	21.2	27.2		
UGACGGCACACAGGAUAUAGCGCAGAAAGUACGCUAGAAGGGUGAGCACUCGUCCGGGCACAUGAGGAUCACCCAUGUCGUCGA			204	472

— the EternaBench riboswitch data
